{"source": "ChEMBL document CHEMBL1157912", "about": "“Impact of nature and length of linker incorporated in agonists on toll-like receptor 9-mediated immune responses” (J Med Chem, 2010)", "key": {"[1]": {"target": "T1, Toll-like receptor 9 (Homo sapiens) (UniProt Q9NR96)", "T1 sequence (whole entry)": "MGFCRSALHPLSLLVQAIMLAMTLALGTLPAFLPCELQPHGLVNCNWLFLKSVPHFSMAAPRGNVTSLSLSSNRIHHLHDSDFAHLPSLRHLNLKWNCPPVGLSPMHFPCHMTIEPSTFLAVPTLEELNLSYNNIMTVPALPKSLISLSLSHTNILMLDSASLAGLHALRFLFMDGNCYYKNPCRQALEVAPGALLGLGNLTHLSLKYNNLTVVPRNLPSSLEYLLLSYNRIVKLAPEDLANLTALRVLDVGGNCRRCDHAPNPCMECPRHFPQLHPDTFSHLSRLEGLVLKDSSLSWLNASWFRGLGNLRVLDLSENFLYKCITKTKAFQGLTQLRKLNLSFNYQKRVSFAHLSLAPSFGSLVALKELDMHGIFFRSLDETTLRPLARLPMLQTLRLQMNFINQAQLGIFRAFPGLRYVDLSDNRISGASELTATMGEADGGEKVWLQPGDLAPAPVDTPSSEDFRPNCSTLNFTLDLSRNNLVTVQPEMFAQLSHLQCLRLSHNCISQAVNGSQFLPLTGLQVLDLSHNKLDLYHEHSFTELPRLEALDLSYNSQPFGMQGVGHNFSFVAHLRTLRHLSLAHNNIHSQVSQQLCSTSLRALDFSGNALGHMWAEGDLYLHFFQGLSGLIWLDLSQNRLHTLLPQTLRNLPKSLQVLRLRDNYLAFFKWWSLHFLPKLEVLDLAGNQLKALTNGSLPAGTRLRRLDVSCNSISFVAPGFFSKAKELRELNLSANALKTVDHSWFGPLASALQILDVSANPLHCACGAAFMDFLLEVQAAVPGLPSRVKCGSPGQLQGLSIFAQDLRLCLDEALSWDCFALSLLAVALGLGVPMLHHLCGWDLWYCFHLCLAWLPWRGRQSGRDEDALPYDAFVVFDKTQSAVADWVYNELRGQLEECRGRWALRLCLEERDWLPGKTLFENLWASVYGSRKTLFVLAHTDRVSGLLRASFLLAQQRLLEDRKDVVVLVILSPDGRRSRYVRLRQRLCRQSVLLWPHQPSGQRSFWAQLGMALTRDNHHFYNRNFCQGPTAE", "experiment": "Induction of TLR9-mediated immune stimulation in human PBMC assessed as IL2R production at 10 ug/ml after 24 hrs by luminex multiplex assay (RVb = 0.02 +/- 0.01 ng/ml)"}, "[2]": {"target": "T1, Toll-like receptor 9 (Homo sapiens)", "experiment": "Induction of TLR9-mediated immune stimulation in human PBMC assessed as IL12 production at 2 ug/ml after 24 hrs by luminex multiplex assay (RVb = 0.00 ng/ml)"}, "[3]": {"target": "T2, Toll-like receptor 9 (Mus musculus) (UniProt Q9EQU3)", "T2 sequence (whole entry)": "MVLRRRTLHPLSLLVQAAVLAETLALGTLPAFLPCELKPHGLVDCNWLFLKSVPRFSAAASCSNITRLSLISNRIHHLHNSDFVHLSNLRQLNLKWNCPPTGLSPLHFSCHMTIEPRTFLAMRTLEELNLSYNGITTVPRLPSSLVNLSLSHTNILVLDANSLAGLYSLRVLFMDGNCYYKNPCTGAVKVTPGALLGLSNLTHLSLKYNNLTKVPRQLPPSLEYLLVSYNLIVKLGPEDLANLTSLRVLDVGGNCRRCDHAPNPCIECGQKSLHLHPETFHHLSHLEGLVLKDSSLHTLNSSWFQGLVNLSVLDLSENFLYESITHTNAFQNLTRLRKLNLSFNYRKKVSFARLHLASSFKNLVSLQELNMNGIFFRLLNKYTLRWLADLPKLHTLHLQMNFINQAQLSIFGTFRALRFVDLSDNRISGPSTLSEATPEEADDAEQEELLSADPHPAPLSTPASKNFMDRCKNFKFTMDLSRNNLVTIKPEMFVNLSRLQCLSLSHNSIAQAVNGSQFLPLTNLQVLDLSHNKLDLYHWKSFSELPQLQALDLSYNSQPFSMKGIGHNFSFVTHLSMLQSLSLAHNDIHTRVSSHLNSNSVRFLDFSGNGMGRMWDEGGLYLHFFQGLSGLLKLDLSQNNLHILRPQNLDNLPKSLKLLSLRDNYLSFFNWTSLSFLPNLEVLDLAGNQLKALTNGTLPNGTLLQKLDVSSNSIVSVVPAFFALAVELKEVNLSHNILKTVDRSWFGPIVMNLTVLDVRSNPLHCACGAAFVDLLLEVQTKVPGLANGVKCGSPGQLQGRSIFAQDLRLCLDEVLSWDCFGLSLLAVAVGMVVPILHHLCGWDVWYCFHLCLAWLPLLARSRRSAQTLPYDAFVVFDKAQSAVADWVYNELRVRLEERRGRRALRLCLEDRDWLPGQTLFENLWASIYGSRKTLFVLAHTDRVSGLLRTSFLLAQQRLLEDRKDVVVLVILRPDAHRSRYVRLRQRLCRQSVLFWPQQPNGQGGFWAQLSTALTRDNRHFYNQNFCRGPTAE", "experiment": "Induction of TLR9-mediated IL12 production in C57BL/6 mouse spleen cells after 24 hrs by ELISA", "assay_type": "cell-based", "summary_of_the_method": "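C57BL/6 mouse spleen cells were cultured with agonists at 0.1, 0.3, 1, 3 and 10 μg/mL for 24 h. Secreted IL-12 and IL-6 in the supernatants were measured by ELISA. Values are averages of triplicate wells from one representative of at least two independent experiments.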"}}}
{"smiles": "Cc1cn([C@H]2C[C@H](OCCOCCOCCOCCOP(=O)(S)O[C@H]3C[C@H](n4cc(C)c(=O)[nH]c4=O)O[C@@H]3COP(=O)(S)O[C@H]3[C@@H](O)[C@H](n4ccc(N)nc4=O)O[C@@H]3COP(=O)(S)O[C@H]3C[C@H](n4cc(C)c(=O)[nH]c4=O)O[C@@H]3COP(=O)(S)O[C@H]3C[C@H](n4cc(C)c(=O)[nH]c4=O)O[C@@H]3COP(=O)(S)O[C@H]3C[C@H](n4ccc5c(=O)[nH]c(N)nc54)O[C@@H]3COP(=O)(S)O[C@H]3[C@@H](O)[C@H](n4ccc(N)nc4=O)O[C@@H]3COP(=O)(S)O[C@H]3C[C@H](n4cc(C)c(=O)[nH]c4=O)O[C@@H]3COP(=O)(S)O[C@H]3[C@@H](O)[C@H](n4cnc5c(=O)[nH]c(N)nc54)O[C@@H]3COP(=O)(S)O[C@H]3C[C@H](n4cc(C)c(=O)[nH]c4=O)O[C@@H]3COP(=O)(S)O[C@H]3[C@@H](O)[C@H](n4ccc(N)nc4=O)O[C@@H]3COP(=O)(S)O[C@H]3C[C@H](n4cc(C)c(=O)[nH]c4=O)O[C@@H]3CO)[C@@H](COP(=O)(S)O[C@H]3[C@@H](O)[C@H](n4ccc(N)nc4=O)O[C@@H]3COP(=O)(S)O[C@H]3C[C@H](n4cc(C)c(=O)[nH]c4=O)O[C@@H]3COP(=O)(S)O[C@H]3C[C@H](n4cc(C)c(=O)[nH]c4=O)O[C@@H]3COP(=O)(S)O[C@H]3C[C@H](n4ccc5c(=O)[nH]c(N)nc54)O[C@@H]3COP(=O)(S)O[C@H]3[C@@H](O)[C@H](n4ccc(N)nc4=O)O[C@@H]3COP(=O)(S)O[C@H]3C[C@H](n4cc(C)c(=O)[nH]c4=O)O[C@@H]3COP(=O)(S)O[C@H]3[C@@H](O)[C@H](n4cnc5c(=O)[nH]c(N)nc54)O[C@@H]3COP(=O)(S)O[C@H]3C[C@H](n4cc(C)c(=O)[nH]c4=O)O[C@@H]3COP(=O)(S)O[C@H]3[C@@H](O)[C@H](n4ccc(N)nc4=O)O[C@@H]3COP(=O)(S)O[C@H]3C[C@H](n4cc(C)c(=O)[nH]c4=O)O[C@@H]3CO)O2)c(=O)[nH]c1=O", "note": "(some centres undefined)", "values": [{"measurement": "Activity", "setting": "[1]", "value": 0.17, "unit": "ng/mL"}, {"measurement": "Activity", "setting": "[2]", "value": 0.11, "unit": "ng/mL"}, {"measurement": "Activity", "setting": "[3]", "value": "Dose-dependent effect"}]}
{"smiles": "Cc1cn([C@H]2C[C@H](OCC(O)COP(=O)(S)O[C@H]3C[C@H](n4cc(C)c(=O)[nH]c4=O)O[C@@H]3COP(=O)(S)O[C@H]3[C@@H](O)[C@H](n4ccc(N)nc4=O)O[C@@H]3COP(=O)(S)O[C@H]3C[C@H](n4cc(C)c(=O)[nH]c4=O)O[C@@H]3COP(=O)(S)O[C@H]3C[C@H](n4cc(C)c(=O)[nH]c4=O)O[C@@H]3COP(=O)(S)O[C@H]3C[C@H](n4ccc5c(=O)[nH]c(N)nc54)O[C@@H]3COP(=O)(S)O[C@H]3[C@@H](O)[C@H](n4ccc(N)nc4=O)O[C@@H]3COP(=O)(S)O[C@H]3C[C@H](n4cc(C)c(=O)[nH]c4=O)O[C@@H]3COP(=O)(S)O[C@H]3[C@@H](O)[C@H](n4cnc5c(=O)[nH]c(N)nc54)O[C@@H]3COP(=O)(S)O[C@H]3C[C@H](n4cc(C)c(=O)[nH]c4=O)O[C@@H]3COP(=O)(S)O[C@H]3[C@@H](O)[C@H](n4ccc(N)nc4=O)O[C@@H]3COP(=O)(S)O[C@H]3C[C@H](n4cc(C)c(=O)[nH]c4=O)O[C@@H]3CO)[C@@H](COP(=O)(S)O[C@H]3[C@@H](O)[C@H](n4ccc(N)nc4=O)O[C@@H]3COP(=O)(S)O[C@H]3C[C@H](n4cc(C)c(=O)[nH]c4=O)O[C@@H]3COP(=O)(S)O[C@H]3C[C@H](n4cc(C)c(=O)[nH]c4=O)O[C@@H]3COP(=O)(S)O[C@H]3C[C@H](n4ccc5c(=O)[nH]c(N)nc54)O[C@@H]3COP(=O)(S)O[C@H]3[C@@H](O)[C@H](n4ccc(N)nc4=O)O[C@@H]3COP(=O)(S)O[C@H]3C[C@H](n4cc(C)c(=O)[nH]c4=O)O[C@@H]3COP(=O)(S)O[C@H]3[C@@H](O)[C@H](n4cnc5c(=O)[nH]c(N)nc54)O[C@@H]3COP(=O)(S)O[C@H]3C[C@H](n4cc(C)c(=O)[nH]c4=O)O[C@@H]3COP(=O)(S)O[C@H]3[C@@H](O)[C@H](n4ccc(N)nc4=O)O[C@@H]3COP(=O)(S)O[C@H]3C[C@H](n4cc(C)c(=O)[nH]c4=O)O[C@@H]3CO)O2)c(=O)[nH]c1=O", "note": "(some centres undefined)", "values": [{"measurement": "Activity", "setting": "[1]", "value": 0.19, "unit": "ng/mL"}, {"measurement": "Activity", "setting": "[2]", "value": 0.14, "unit": "ng/mL"}, {"measurement": "Activity", "setting": "[3]", "value": "Dose-dependent effect"}]}
{"smiles": "Cc1cn([C@H]2C[C@H](O[C@H]3C[C@@H](O)C[C@@H](OP(=O)(S)O[C@H]4C[C@H](n5cc(C)c(=O)[nH]c5=O)O[C@@H]4COP(=O)(S)O[C@H]4[C@@H](O)[C@H](n5ccc(N)nc5=O)O[C@@H]4COP(=O)(S)O[C@H]4C[C@H](n5cc(C)c(=O)[nH]c5=O)O[C@@H]4COP(=O)(S)O[C@H]4C[C@H](n5cc(C)c(=O)[nH]c5=O)O[C@@H]4COP(=O)(S)O[C@H]4C[C@H](n5ccc6c(=O)[nH]c(N)nc65)O[C@@H]4COP(=O)(S)O[C@H]4[C@@H](O)[C@H](n5ccc(N)nc5=O)O[C@@H]4COP(=O)(S)O[C@H]4C[C@H](n5cc(C)c(=O)[nH]c5=O)O[C@@H]4COP(=O)(S)O[C@H]4[C@@H](O)[C@H](n5cnc6c(=O)[nH]c(N)nc65)O[C@@H]4COP(=O)(S)O[C@H]4C[C@H](n5cc(C)c(=O)[nH]c5=O)O[C@@H]4COP(=O)(S)O[C@H]4[C@@H](O)[C@H](n5ccc(N)nc5=O)O[C@@H]4COP(=O)(S)O[C@H]4C[C@H](n5cc(C)c(=O)[nH]c5=O)O[C@@H]4CO)C3)[C@@H](COP(=O)(S)O[C@H]3[C@@H](O)[C@H](n4ccc(N)nc4=O)O[C@@H]3COP(=O)(S)O[C@H]3C[C@H](n4cc(C)c(=O)[nH]c4=O)O[C@@H]3COP(=O)(S)O[C@H]3C[C@H](n4cc(C)c(=O)[nH]c4=O)O[C@@H]3COP(=O)(S)O[C@H]3C[C@H](n4ccc5c(=O)[nH]c(N)nc54)O[C@@H]3COP(=O)(S)O[C@H]3[C@@H](O)[C@H](n4ccc(N)nc4=O)O[C@@H]3COP(=O)(S)O[C@H]3C[C@H](n4cc(C)c(=O)[nH]c4=O)O[C@@H]3COP(=O)(S)O[C@H]3[C@@H](O)[C@H](n4cnc5c(=O)[nH]c(N)nc54)O[C@@H]3COP(=O)(S)O[C@H]3C[C@H](n4cc(C)c(=O)[nH]c4=O)O[C@@H]3COP(=O)(S)O[C@H]3[C@@H](O)[C@H](n4ccc(N)nc4=O)O[C@@H]3COP(=O)(S)O[C@H]3C[C@H](n4cc(C)c(=O)[nH]c4=O)O[C@@H]3CO)O2)c(=O)[nH]c1=O", "note": "(some centres undefined)", "values": [{"measurement": "Activity", "setting": "[1]", "value": 0.28, "unit": "ng/mL"}, {"measurement": "Activity", "setting": "[2]", "value": 0.13, "unit": "ng/mL"}, {"measurement": "Activity", "setting": "[3]", "value": "Dose-dependent effect"}]}
